Activity data for two compounds are collected here from ChEMBL document CHEMBL1158019, “A new pregnane glycoside from Dioscorea collettii var. hypoglauca” (1999).

Activity calls are given as the source filed them. No cut-off for these calls is given here.

The subject of one experiment is MDA-MB-231. The experiment in a line: Cytotoxicity against human MDA-MB-231 cells after 5 days by MTT assay. It counts as functional, cell-based. In short, it runs like this: (§1)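 Cells grown in RPMI 1640 with 10% heat-inactivated FCS, penicillin/streptomycin and 5 µg/mL insulin. 1000 cells seeded per well; test samples added in fresh medium 24 h later, then 5 days at 37 °C. MTT (2 mg/mL solution) added for 4 h; cells dissolved in DMSO for 10 min; absorbance read at 540 nm. Untreated cells set as 100% survival; IC50 from viability-concentration plots; etoposide positive control.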

For the next experiment, the system named is PC-3. The experiment can be described thus: Cytotoxicity against human PC-3 cells after 5 days by MTT assay. It counts as functional, cell-based. In short, it runs like this:
(§2)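 Cells grown in RPMI 1640 with 10% heat-inactivated FCS, 100 IU/mL penicillin and 100 µg/mL streptomycin. 1000 cells seeded per well; test samples added in fresh medium 24 h later, then 5 days at 37 °C. MTT (2 mg/mL solution) added for 4 h; cells dissolved in DMSO for 10 min; A540 read. Untreated cells taken as 100% survival; IC50 from viability-concentration plots; etoposide positive control.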
(Formazan colour is commonly taken as a measure of viable cells.)

Another experiment concerns Pyricularia. The experiment can be described thus: Morphological deformation in Pyricularia oryzae mycelia. It counts as functional. In short, it runs like this: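 Mycelia germinated from P. oryzae conidia were scored for morphological deformation. The endpoint was the minimum morphological deformation concentration (MMDC), the lowest concentration that produced deformation. Griseofulvin and fusarelin A served as positive controls.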

The test system of a further experiment is HT-29. The experiment can be described thus: Cytotoxicity against human HT-29 cells after 5 days by MTT assay. Type of experiment: functional, cell-based. The gist of the method: as §2
The test system of a further experiment is LNCaP. The experiment in a line: Cytotoxicity against human LNCaP cells after 5 days by MTT assay. It counts as functional, cell-based. The gist of the method: as §2
The test system of a further experiment is HCT-15. The experiment in a line: Cytotoxicity against human HCT-15 cells after 5 days by MTT assay. It counts as functional, cell-based. In short, it runs like this: as §2
In the next experiment the test system is T47D. The experiment can be described thus: Cytotoxicity against human T47D cells after 5 days by MTT assay. It counts as functional, cell-based. In short, it runs like this:
as §1

On to `CC(=O)C1=CC[C@H]2[C@@H]3CC=C4C[C@@H](O[C@@H]5O[C@H](CO)[C@@H](O[C@@H]6O[C@@H](C)[C@H](O)[C@@H](O)[C@H]6O)[C@H](O)[C@H]5O[C@@H]5O[C@@H](C)[C@H](O)[C@@H](O)[C@H]5O)CC[C@]4(C)[C@H]3CC[C@]12C`, for which the outcome in the experiment with MDA-MB-231, in the experiment with PC-3, with HT-29, with LNCaP, in the experiment on HCT-15 and in the experiment on T47D was inactive. In the experiment on Pyricularia, the Activity was found to be 236 µM.

For `CC(=O)[C@H]1[C@@H](OC(=O)CCC(C)CO[C@@H]2O[C@H](CO)[C@@H](O)[C@H](O)[C@H]2O)C[C@H]2[C@@H]3CC=C4C[C@@H](O[C@@H]5O[C@H](CO)[C@@H](O[C@@H]6O[C@@H](C)[C@H](O)[C@@H](O)[C@H]6O)[C@H](O)[C@H]5O[C@@H]5O[C@@H](C)[C@H](O)[C@@H](O)[C@H]5O)CC[C@]4(C)[C@H]3CC[C@@]21C` (some centres undefined) [HYPOGLAUCIN G], the result with MDA-MB-231, with PC-3, in the experiment with HT-29, in the experiment with LNCaP, in the experiment with HCT-15 and in the experiment on T47D was inactive. The Activity with Pyricularia stood at 135 µM.
